Published values of several laboratories.
Target: Protein kinase C zeta type (PRKCZ, Homo sapiens, UniProt Q05513)
One construct used (Q05513 1-592): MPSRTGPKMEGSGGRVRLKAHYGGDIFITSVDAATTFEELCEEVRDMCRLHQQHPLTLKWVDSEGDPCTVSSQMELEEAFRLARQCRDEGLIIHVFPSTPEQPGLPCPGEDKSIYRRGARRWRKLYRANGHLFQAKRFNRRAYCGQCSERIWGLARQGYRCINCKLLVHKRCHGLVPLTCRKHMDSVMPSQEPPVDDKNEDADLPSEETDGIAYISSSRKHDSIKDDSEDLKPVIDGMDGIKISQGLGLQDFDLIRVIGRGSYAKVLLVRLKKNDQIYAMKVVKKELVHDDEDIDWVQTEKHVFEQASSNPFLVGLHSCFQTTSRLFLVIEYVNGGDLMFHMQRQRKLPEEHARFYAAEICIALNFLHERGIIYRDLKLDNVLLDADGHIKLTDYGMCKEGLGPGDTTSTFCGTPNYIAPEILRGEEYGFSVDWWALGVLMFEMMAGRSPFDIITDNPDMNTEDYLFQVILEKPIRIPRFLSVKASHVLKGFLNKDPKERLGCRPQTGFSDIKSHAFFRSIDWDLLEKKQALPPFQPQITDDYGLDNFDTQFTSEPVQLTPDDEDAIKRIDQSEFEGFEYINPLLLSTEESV

O=C(Nc1cnn(-c2csc(C(=O)NC3COC3)c2)c1)Nc1ccccc1Cl  remaining activity (enzyme activity, inhibitor; 5 µM): 105%
c1ccc(CNc2nc(N3CCOc4ccccc43)nc3c2CCCC3)cc1  inhibition (target engagement in cells, inhibitor, chemoproteomics; 20 mM): 17.3%
N#CCCc1ccc2c(c1)-c1[nH]c3ccc([N+](=O)[O-])cc3c1CC(=O)N2  remaining signal (cell-free assay; 0.5 µM): 83.4%
CCN1CCC2(CC1)NC(=O)c1c(c3ccc(Cl)c(Cl)c3n1C)C2C#N (racemic)  ΔTm (thermal stability, DSF; 10 µM): 0.1 °C
Cc1cc(NC(=O)c2cccc3cc(-c4cccc5[nH]nc(N)c45)ccc23)ccc1F  activity vs control (enzyme activity, inhibitor; 0.1 µM): 99%
Cc1ccc(-n2nc(C(C)(C)C)cc2NC(=O)Nc2ccc(OCCN3CCOCC3)c3ccccc23)cc1  inhibition (enzyme activity, inhibitor; 10 µM): -3%
CC(C)(C)C(=O)c1sc(NC2CCCCC2)nc1N  remaining activity (enzyme activity, inhibitor; 10 µM): 104%
Cn1c2c(c3ccc(Cl)c(Cl)c31)C(C#N)C1(CCCC1)NC2=O (centres unmarked)  ΔTm (thermal stability, DSF; 10 µM): -0.2 °C
CC(C)(C)c1nc(-c2cccc(NS(=O)(=O)c3c(F)cccc3F)c2F)c(-c2ccnc(N)n2)s1  remaining activity (enzyme activity, inhibitor, radiometric; 1 µM): 109%
COc1cc2ncnc(Nc3ccc(Oc4ccccc4)c(C)c3C)c2cc1OC  inhibition (enzyme activity, inhibitor; 1 µM): 14%
Cc1ccc(Nc2nccc(N(C)c3ccc4c(C)n(C)nc4c3)n2)cc1S(N)(=O)=O  inhibition (enzyme activity, inhibitor; 10 µM): -2%
Cn1c2c(c3ccc(Cl)c(Cl)c31)C(C#N)C1(CCOCC1)NC2=O (centres unmarked)  ΔTm (thermal stability, DSF; 10 µM): -0.2 °C
Cn1c(=O)n(-c2ccc(C(C)(C)C#N)cc2)c2c3cc(-c4cnc5ccccc5c4)ccc3ncc21  remaining activity (enzyme activity, inhibitor; 10 µM): 123%
COc1cc(Nc2cnc(C#N)c(O[C@H](C)CN(C)C)n2)ncc1-c1cnn(C)c1  remaining activity (enzyme activity, inhibitor, radiometric; 1 µM): 121%
COc1cc(Cl)c(C(=O)N[C@@H](CN[C@H]2CC[C@@H](N)CC2)Cc2ccc(C#N)cc2)cc1-c1ccc(CN[C@H](C)c2ccc(C)cc2)o1  remaining activity (enzyme activity, inhibitor; 1 µM): 91%
Cn1c2c(c3ccc(Cl)c(Cl)c31)C(C#N)C1(CCNCC1)NC2=O (racemic)  ΔTm (thermal stability, DSF; 10 µM): 0.9 °C
CC/C(=N\NC(=O)NCc1cccc(O)c1)c1ccc(O)c(C)c1O  inhibition (enzyme activity, inhibitor; 0.1 µM): 11%
